Assay results as given in ChEMBL document CHEMBL2034818, “Synthesis and evaluation of boronic acids as inhibitors of Penicillin Binding Proteins of classes A, B and C” (Bioorg Med Chem, 2012).
Positions count from the first letter of the chain named.

Legend:
[1] = Inhibition of Streptococcus pneumoniae PBP1b incubated for 60 mins prior to fluoresceyl-ampicillin labelling measured after 20 mins by SDS-PAGE analysis in the presence of triton X 100
How it was run: (§1)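 Assay A: purified S. pneumoniae PBP1b (0.7 µM) pre-incubated with inhibitor in 10 mM sodium phosphate pH 7.0, 60 min, 25 °C, 0.01% Triton X-100. Remaining active enzyme labelled with fluoresceyl-ampicillin (10 µM), 20 min; reaction stopped, run on SDS-PAGE, fluorescence of the band quantified as residual activity.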

[2] = target: T1, Penicillin-binding protein 2x (Streptococcus pneumoniae serotype 4 (strain ATCC BAA-334 / TIGR4)) (UniProt P14677); assay: Inhibition of penicillin-resistant Streptococcus pneumoniae 5204 PBP2x using S2d as substrate assessed as residual activity at 1 mM incubated for 4 hrs prior to substrate addition by DNTB-based spectrophotometry
T1 sequence (whole entry): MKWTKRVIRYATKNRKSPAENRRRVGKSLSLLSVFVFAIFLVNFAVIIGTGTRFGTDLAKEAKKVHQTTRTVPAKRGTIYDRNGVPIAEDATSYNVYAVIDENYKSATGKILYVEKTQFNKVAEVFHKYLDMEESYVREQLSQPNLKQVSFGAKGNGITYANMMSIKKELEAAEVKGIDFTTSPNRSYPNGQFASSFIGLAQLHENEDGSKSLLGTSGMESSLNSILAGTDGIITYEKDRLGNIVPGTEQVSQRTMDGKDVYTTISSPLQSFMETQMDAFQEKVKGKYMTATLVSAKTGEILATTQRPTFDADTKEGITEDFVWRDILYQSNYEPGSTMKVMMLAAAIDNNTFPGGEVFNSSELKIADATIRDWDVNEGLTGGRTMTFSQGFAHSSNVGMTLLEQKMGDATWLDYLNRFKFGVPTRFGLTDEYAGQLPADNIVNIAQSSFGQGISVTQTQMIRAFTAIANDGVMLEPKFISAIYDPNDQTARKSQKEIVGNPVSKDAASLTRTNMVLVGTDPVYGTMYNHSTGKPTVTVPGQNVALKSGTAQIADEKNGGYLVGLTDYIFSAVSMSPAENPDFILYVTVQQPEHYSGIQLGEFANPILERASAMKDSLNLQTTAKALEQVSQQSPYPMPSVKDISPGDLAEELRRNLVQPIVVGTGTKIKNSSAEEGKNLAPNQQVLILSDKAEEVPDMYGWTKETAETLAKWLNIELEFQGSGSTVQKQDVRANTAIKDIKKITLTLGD

[3] = target: T2, Penicillin-binding protein 2X (Streptococcus pneumoniae R6) (UniProt P59676); assay: Inhibition of penicillin-sensitive Streptococcus pneumoniae R6 PBP2x using S2d as substrate assessed as residual activity at 1 mM incubated for 60 mins prior to substrate addition by DTNB-based spectrophotometry
T2 sequence (whole entry): T1 sequence (whole entry) with T385M
How it was run: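 S. pneumoniae PBP2x-R6, 0.09 µM, pre-incubated with inhibitor in 10 mM sodium phosphate pH 7.0 with 0.01 mg/mL BSA, 60 min, 25 °C; 1% DMF final. S2d (1 mM) plus DTNB (1 mM) then added; residual activity taken from initial hydrolysis rate at 412 nm, corrected for spontaneous hydrolysis; triplicates, six no-inhibitor controls per plate.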

Streptococcus pneumoniae [4] = assay: Inhibition of Streptococcus pneumoniae PBP1b assessed as residual activity at 1mM incubated for 60 mins prior to fluoresceyl-ampicillin labelling measured after 20 mins by SDS-PAGE analysis in the presence of triton X 100; how it was run: as §1
Enterococcus faecium = assay: Inhibition of penicillin-resistant Enterococcus faecium PBP5fm assessed as residual activity at 1 mM incubated for 4 hrs prior to prior to fluoresceyl-ampicillin labelling measured after 20 mins by SDS-PAGE analysis
[5] = target: D-alanyl-D-alanine carboxypeptidase (Actinomadura sp. R39) (UniProt P39045); assay: Inhibition of Actinomadura sp. R39 PBP using S2d as substrate assessed as residual activity at 1 mM incubated for 60 mins prior to substrate addition by DTNB-based spectrophotometry
D-alanyl-D-alanine carboxypeptidase (Actinomadura sp. R39), sequence (P39045 whole entry): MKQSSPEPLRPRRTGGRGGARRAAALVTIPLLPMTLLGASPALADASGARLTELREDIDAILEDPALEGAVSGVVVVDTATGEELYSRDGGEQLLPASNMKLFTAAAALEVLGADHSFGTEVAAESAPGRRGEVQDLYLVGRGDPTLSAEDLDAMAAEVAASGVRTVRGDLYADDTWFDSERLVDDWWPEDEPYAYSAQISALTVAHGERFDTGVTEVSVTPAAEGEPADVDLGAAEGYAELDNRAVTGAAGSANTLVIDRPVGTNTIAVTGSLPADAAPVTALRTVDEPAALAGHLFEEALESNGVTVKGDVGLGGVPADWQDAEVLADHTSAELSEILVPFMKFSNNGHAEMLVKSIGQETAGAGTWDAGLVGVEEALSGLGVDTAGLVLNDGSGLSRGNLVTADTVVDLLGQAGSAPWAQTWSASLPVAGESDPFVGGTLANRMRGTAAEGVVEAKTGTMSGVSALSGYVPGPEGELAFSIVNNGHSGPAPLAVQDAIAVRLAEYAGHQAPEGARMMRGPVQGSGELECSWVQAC
How it was run: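 R39 (Actinomadura, prepared per Granier), 3.5 nM, pre-incubated with inhibitor 60 min at 25 °C in 10 mM sodium phosphate pH 7.2, 100 mM NaCl, 100 mM D-alanine, 0.01 mg/mL BSA; inhibitors from DMF stock, 1% DMF final. Residual activity from initial rate of S2d (1 mM) hydrolysis with DTNB (1 mM), read at 412 nm, corrected for spontaneous hydrolysis; triplicates, uninhibited control six replicates per plate.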

Staphylococcus aureus = assay: Inhibition of penicillin-resistant Staphylococcus aureus PBP2a assessed as residual activity at 1 mM incubated for 4 hrs prior to prior to fluoresceyl-ampicillin labelling measured after 20 mins by SDS-PAGE analysis
[6] = target: T3, D-alanyl-D-alanine carboxypeptidase (Actinomadura sp. R39, UniProt P39045); assay: Binding affinity to Actinomadura sp. R39 PBP
T3 sequence (P39045 whole entry): as above

[7] = target: T4, Penicillin-binding protein 2X (Streptococcus pneumoniae R6, UniProt P59676); assay: Inhibition of penicillin-sensitive Streptococcus pneumoniae R6 PBP2x using S2d as substrate incubated for 60 mins prior to substrate addition by DTNB-based spectrophotometry
T4 sequence (P59676 whole entry): T1 sequence (whole entry) with T385M
How it was run: (§2)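 PBP purified per earlier method. Pre-incubation: enzyme with inhibitor (DMF stock, 1% DMF final) at 25 °C for 60 min. Buffer for R39 (3.5 nM): 10 mM sodium phosphate pH 7.2, 100 mM NaCl, 100 mM D-alanine, 0.01 mg/mL BSA. Buffer for PBP2xR6: 10 mM sodium phosphate pH 7.0, 0.01 mg/mL BSA. S2d (1 mM) and DTNB (1 mM) then added. Initial hydrolysis rate read at 412 nm. Triplicates. IC50 by non-linear regression of residual activity over a concentration range, with 0.01% Triton X-100.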

[8] = Inhibition of Streptococcus pneumoniae PBP1b using PATP thioester as substrate incubated for 60 mins prior to substrate addition by DNTB-based spectrophotometry in the presence of triton X 100
How it was run: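 Assay B: S. pneumoniae PBP1b (0.2 µM) pre-incubated with inhibitor 60 min at 25 °C in 10 mM sodium phosphate pH 7.0, 100 mM D-alanine, 0.01 mg/mL BSA, 0.01% Triton X-100. Residual activity from initial rates of PATP thioester (5 mM) hydrolysis with DTNB (1.0 mM); IC50 by non-linear regression of residual activity across concentrations.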

Streptococcus pneumoniae [9] = assay: Inhibition of Streptococcus pneumoniae PBP1b using PATP thioester as substrate assessed as residual activity at 1 mM incubated for 60 mins prior to substrate addition by DNTB-based spectrophotometry
How it was run: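 PBP1b (0.2 µM) pre-incubated with inhibitor for 60 min at 25 °C in 10 mM sodium phosphate pH 7.0, 100 mM D-alanine, 0.01 mg/mL BSA. PATP thioester (5 mM) and DTNB (1.0 mM) then added. Residual activity derived from initial hydrolysis rates against no-inhibitor controls.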

[10] = target: T3, D-alanyl-D-alanine carboxypeptidase; assay: Inhibition of Actinomadura sp. R39 PBP using S2d as substrate incubated for 60 mins prior to substrate addition by DTNB-based spectrophotometry; how it was run: as §2
Streptococcus pneumoniae [11] = assay: Inhibition of Streptococcus pneumoniae PBP1b assessed as residual activity at 100 uM incubated for 60 mins prior to fluoresceyl-ampicillin labelling measured after 20 mins by SDS-PAGE analysis in the presence of triton X 100; how it was run: as §1

COc1cccc(C(=O)NCB(O)O)c1
IC50 [1]: 79 µM | Activity [2]: 101% | Activity [3]: 55% | Activity (Streptococcus pneumoniae [4]): 23% | Activity (Enterococcus faecium): 89% | Activity [5]: 50% | Activity (Staphylococcus aureus): 91%

COc1cccc(OC)c1C(=O)NCB(O)O
Activity [2]: 100% | Ki [6]: 1.5 µM | IC50 [7]: 278 µM | Activity [3]: 26% | IC50 [8]: > 1000 µM | Activity (Streptococcus pneumoniae [9]): 67% | IC50 [10]: 1.3 µM | Activity [5]: 0%

Cc1ccccc1C(=O)NCB(O)O
Activity (Streptococcus pneumoniae [11]): 27% | Activity [2]: 105% | Activity [3]: 70% | IC50 [8]: 18 µM | Activity (Enterococcus faecium): 85% | Activity [5]: 45% | Activity (Staphylococcus aureus): 88%

O=C(CCc1ccccc1)NCB(O)O
Activity (Streptococcus pneumoniae [11]): 95% | Activity [2]: 99% | Activity [3]: 71% | Activity (Streptococcus pneumoniae [4]): 0% | Activity (Enterococcus faecium): 79% | Activity [5]: 51% | Activity (Staphylococcus aureus): 83%
